The list is not random: actives were taken first. Their share in the collection is about 3.9%.
TAAR1 antag: antagonists of human TAAR1. inhibition, % at 3 µM. 1.5% of 360,000 active. CHO RD-HGA16 TAAR1, Fluo-8 calcium fluorescence, antagonist. Q96RJ0;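 active = inhibition above a per-plate cutoff, the mean inhibition of test compounds on that plate plus 3 SD, cut at about 49% in these data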;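 also: 0% = DMSO plus EC80 beta-PEA response and 100% = DMSO alone without agonist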
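Test system: CHO RD-HGA16 cells bearing hTAAR1 | Reagent: β-PEA, EC80 | Compound dosing: 3 µM, single point | Schedule: Dye loading 75 min at 37 °C, then 30 min room temperature | Signal: Calcium fluorescence with Fluo-8 | Evaluation: Percent inhibition of PEA-evoked calcium signal, max/basal emission ratio | Control set: DMSO-only wells and EC80 β-PEA-stimulated wells | Repeats: Singlicate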
TAAR1 ag: human TAAR1 agonism. activation, % at 3 µM. 0.99% of 360,000 active. CHO RD-HGA16 TAAR1, Fluo-8 calcium fluorescence; vehicle wells 0%, saturating PEA agonist 100%;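 active = activation above the mean activation of all test compounds in the run plus 3 SD, cut at about 38% in these data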
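Test system: RD-HGA16 (CHO) cells co-expressing Gα16 and hTAAR1; dosing: one-point dosing at 3 µM (nominal); timing: 17-24 h seeding, 75 min 37 °C dye, 30 min RT; signal: kinetic Fluo-8 calcium fluorescence; read-out basis: % activation relative to PEA EC100 response; controls: DMSO and PEA EC100; replicates: n 1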
OX1R antag-1: antagonists of human orexin 1 receptor; O43613; CHO/OX1R cells, Fluo-8 calcium fluorescence, orexin A; inhibition, % at 5 µM; 0.43% of 330,000 active;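 active = inhibition above its plate's threshold, mean inhibition of all tested compounds on the plate plus 3 SD, cut at about 37% in these data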;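 also: 0% = orexin A challenge wells and 100% = SB-334867-A antagonist wells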
Target sequence (O43613 whole entry, looked up): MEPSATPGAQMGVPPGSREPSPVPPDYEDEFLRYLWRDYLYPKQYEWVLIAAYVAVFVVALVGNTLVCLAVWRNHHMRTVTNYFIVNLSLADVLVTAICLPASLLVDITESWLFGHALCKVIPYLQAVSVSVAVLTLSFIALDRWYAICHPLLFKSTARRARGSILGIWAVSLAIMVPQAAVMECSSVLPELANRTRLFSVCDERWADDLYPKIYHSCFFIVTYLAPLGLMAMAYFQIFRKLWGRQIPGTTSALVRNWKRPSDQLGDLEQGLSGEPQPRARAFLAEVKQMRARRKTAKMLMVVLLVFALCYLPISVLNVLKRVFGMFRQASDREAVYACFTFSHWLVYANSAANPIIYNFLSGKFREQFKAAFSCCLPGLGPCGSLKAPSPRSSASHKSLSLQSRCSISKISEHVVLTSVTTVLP
OX1R antag-2: antagonists of human orexin 1 receptor (OX1R) | OX1R-expressing cells, FRET antagonist read-out | 1.8% of 330,000 active | inhibition, % at 6.6 µM | AID 485270 | O43613; in the data active = inhibition mostly above about 38%, no sharp cut-off; inactive = mostly below about 40%;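 also: 0% = agonist challenge alone and 100% = reference antagonist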
CHO parental Ca: signal in parental CHO cells, OX1R antagonist counter-screen; inhibition, % at 5.6 µM; 0.63% of 330,000 active; parental CHO-K1, ATP-induced calcium, Fluo-8 fluorescence;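 active = inhibition above that plate's mean sample inhibition plus 3 SD, cut at about 26% in these data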;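 also: 0% = ATP-challenged DMSO wells and 100% = DMSO wells without ATP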
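Assay system – parental CHO cells · Reagent – ATP stimulus · Detection – intracellular calcium via Fluo-8 no-wash fluorescent dye · Evaluation – percent inhibition of ATP-evoked calcium rise, normalized to controls · Controls – ATP wells versus no-ATP DMSO wells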
Active calls of the source: *; . = no result given.

SMILES | TAAR1 antag | TAAR1 ag | OX1R antag-1 | OX1R antag-2 | CHO parental Ca
O=C(Nc1cccnc1)c1ccc([N+](=O)[O-])cc1Cl | 21 | 2 | -18 | 56* | -6
O=c1[nH]cnc2ccc([N+](=O)[O-])cc12 | 14 | 1 | 0 | 52* | 5
Cc1nc2nc[nH]n2c(=O)c1NS(=O)(=O)c1ccc([N+](=O)[O-])cc1 | 6 | 5 | -8 | 44* | -9
N=C1/C(=C/c2coc3ccccc3c2=O)C(=O)N=C2SC(c3ccco3)=NN12 | . | . | -12 | 3 | -10
Cc1ccccc1-n1nc2c(c1NC(=O)c1cc3ccccc3oc1=O)CS(=O)C2 (stereo not given) | . | . | -14 | 46* | -14
Clc1ccc(-c2ccc(C=Nc3ccc(N4CCOCC4)cc3)o2)c(Cl)c1 | -25 | 30 | -9 | 20 | -13
CCCOC(=O)c1ccc(NC(=O)c2ccccc2OC)cc1 | 0 | 0 | 11 | 76* | -11
O=C(CCl)N(c1ccc(Cl)cc1)c1c[nH]c2ccccc12 | 26 | 39* | 5 | -2 | 0
CCOc1ccc(N=C2NC(=O)S/C2=C\c2ccc(Cl)cc2)cc1 | 4 | 8 | -14 | 16 | -12
O=C1CCCC2=C1C(c1cccs1)n1nc(SCc3ccccc3F)nc1N2 (stereo not given) | 20 | 8 | -31 | 9 | -22
N#C/C=C/N1CCN(C(=O)c2ccco2)CC1 | -34 | 41* | 11 | -1 | -6
COc1ccc(C2=NS(=O)(=O)N(C)C(C(=O)Nc3ccc(C(C)=O)cc3)=C2)cc1OC | 53* | 12 | -3 | 3 | 21
CC(=O)Nc1cccc(C(=O)N2CCN(S(=O)(=O)c3ccc(C4CCCCC4)cc3)CC2)c1 | 19 | 4 | . | . | .
Cc1ccc2c(c1)=C(c1sc(N(C)c3ccc(O)cc3)nc1O)C(=O)N=2 | 11 | 3 | -6 | 26 | 1
CCN(CC)c1ccc(Nc2nc(N3CCOCC3)c3ccccc3n2)cc1 | 26 | 12 | 4 | 42* | 5
O=C(OCCNc1nc(-c2ccccc2)nc2ccccc12)c1cccnc1 | 41 | 8 | -21 | 48* | -5
CCOc1ccc(OCCC(=O)Nc2ccc(N3CCOCC3)cc2N2CCOCC2)cc1 | -8 | 1 | . | . | .
Cc1ccc(C(=O)NCC(=O)OCc2nnc(-c3ccc([N+](=O)[O-])cc3)o2)s1 | -18 | -1 | -17 | 38* | -14
CC1(C)OC(=O)C(=NNc2ccccc2)C(=O)O1 | -22 | 2 | 4 | 52 | 4
COc1ccc(C2CC(=O)C(c3ccc(Cl)c(Cl)c3)=CN2Cc2ccccc2)cc1 (stereo not given) | -5 | 5 | . | . | .
O=C(Nc1cccc(C(F)(F)F)c1)c1csc([C@H]2C[C@H](O)[C@@H](CO)O2)n1 | -12 | 2 | . | . | .
COc1ccccc1/C=N/NC(=O)c1ccc(NC(=O)c2ccccc2Br)cc1 | 51* | 11 | -19 | 9 | -9
S=C(Nc1ccc(Cl)cc1)NC1CCN(Cc2ccccc2)CC1 | 21 | 50* | -11 | 3 | 1
O=C1c2ccccc2-c2onc3ccc(NCCCn4ccnc4)c1c23 | . | . | 57* | 46* | 40*
Cc1cccc(-c2cc(=O)c(C(=O)O)cn2-c2ccc(F)cc2F)c1 | -10 | 0 | 5 | 58* | -1
SMILES | TAAR1 antag | TAAR1 ag | OX1R antag-1 | OX1R antag-2 | CHO parental Ca
COCCNC(=O)C1CCCN(S(=O)(=O)c2cccc3nsnc23)C1 (stereo not given) | -14 | 0 | -3 | 48* | -11
O=C(O)Cn1c(SCCOc2ccccc2)nc2ccccc21 | -1 | 20 | 8 | 43* | -11
CC1(C(=O)NS(=O)(=O)c2ccc3ccccc3c2)CCN1C(=O)Cc1ccc(Cl)cc1Cl (stereo not given) | -14 | 1 | . | . | .
COc1ccc(C(=O)OCC(=O)Nc2sccc2C(N)=O)cc1[N+](=O)[O-] | 55* | 29 | 6 | 17 | -16
COC(=O)c1cc(NC(=O)Nc2cccc(Cl)c2)ccc1Cl | 60* | 10 | 46* | 50* | 14
O=C(Nc1cccc(Cl)c1)Nc1nc(-c2ccccc2)cs1 | -1 | 16 | 34 | 46 | 37*
O=C(NCCNC(=O)c1ccc(-c2cc(Cl)ccc2Cl)o1)c1cnccn1 | 45 | 43* | . | . | .
O=C(Nc1ccccc1)Nc1ccc(S(=O)(=O)N2CCCCC2)cc1 | 19 | 50* | 34 | 43 | 38*
COc1ccc(NC(=O)Nc2nc(C(N)C3CCCCC3)cs2)cc1 (stereo not given) | 9 | 11 | . | . | .
N#CCOc1coc(CN2CCN(c3ccccc3)CC2)cc1=O | -24 | 1 | -1 | 0 | 0
Cc1ccc(-c2csc(=Nc3cccnc3)n2CCCN2CCCC2=O)cc1C | -17 | 4 | -17 | 64* | -17
Cc1ccc(CNC(=O)c2ccc3c(c2)S(=O)(=O)c2ccccc2C3=O)o1 | 17 | 13 | -12 | 46 | -10
CC(C)CC1Nc2ncnc(N3CCN(c4ccccc4)CC3)c2N(Cc2ccccc2)C1=O (stereo not given) | -29 | 0 | -43 | 13 | -30
O=C(O)c1ccccc1C(=O)NCCCCCCNC(=O)c1ccccc1C(=O)O | 4 | 2 | -13 | 0 | -9
Cc1cc(C(=O)CSc2nc(N)cc(=O)[nH]2)c(C)n1-c1ccc(OC(F)F)cc1 | -3 | -1 | 19 | 20 | 38*
CC(=O)c1cccc(NC(=S)NCCc2ccc(Cl)cc2)c1 | 3 | 7 | 5 | 22 | 0
NC(Cc1ccccc1)c1csc(Nc2ccc(C(=O)c3ccccc3)cc2)n1 (stereo not given) | 27 | 54* | . | . | .
COc1cc(C(=O)OCC(=O)NC2CCCC2)cc(OC)c1OC | -12 | -1 | -24 | 12 | -5
Cc1ccc(CNS(=O)(=O)CCNC(=O)c2ccc3c(c2)OCO3)cc1 | -18 | 0 | -21 | 15 | 1
COc1ccc(COc2cc(-c3cccc(OC)c3)nc3ccc(NC(=O)c4ccc(Cl)cc4)cc23)cc1 | 26 | 8 | -20 | 21 | 8
Cc1cc(/C=N/NC(N)=S)c(C)n1-c1ccc(Cl)c(Cl)c1 | 50* | 31 | 3 | 2 | -11
COC(=O)C1=C(C)NC2=C(C(=O)CCC2)C1c1ccc(-c2ccsc2C(=O)OC)o1 (stereo not given) | 28 | 45* | 8 | 12 | -3
Cc1ccccc1NC1=C/C(=N\S(=O)(=O)c2ccc(C(=O)O)cc2)c2ccccc2C1=O | 9 | 3 | -15 | 59* | 2
CN(C)/C=N/c1ncc(C(=O)c2ccc3ccccc3c2)s1 | 6 | 8 | -23 | 42* | -16
Cc1ccc(C(=O)N/C(=C\c2ccc([N+](=O)[O-])cc2)C(=O)NCCc2ccccc2)cc1 | 14 | 43* | 1 | 10 | 18
O=C1NC[C@@H](CCCCN2C[C@H](Cc3ccc(O)cc3)N(CCc3ccc(O)cc3)C(=O)C2=O)N(CCc2ccccc2)C1=O | -5 | 2 | . | . | .

High-throughput results as filed in PubChem.
